# The source made the active and inactive calls. No cut-off for these calls is given here. Non-standard residues stand in square brackets, D forms with d. Residues, ends and D or L forms follow the SMILES beside them. *: point of attachment. Lys(thiomyristoyl) = CCCCCCCCCCCCCC(=S)NCCCC[C@H](N)C(=O)O; X4 = CN(C)c1ccc(/N=N/c2ccc(CC(=O)*)cc2)cc1; X1 = O=C(Cc1ccc(/N=N/c2ccc(O)cc2)cc1)*
# Assays:
# [1] = biological target: T1, NAD-dependent protein deacetylase sirtuin-1 (Homo sapiens) (UniProt Q96EB6); test: Inhibition of recombinant human C-terminal His6-tagged SIRT1 (Met1 to Ser747 residues) defatty-acylase activity expressed in Escherichia coli at 2 uM using SFP3 as substrate measured at 5 mins interval for 60 mins in presence of NAD+ by fluorescence assay relative to control
# T1 sequence (whole entry): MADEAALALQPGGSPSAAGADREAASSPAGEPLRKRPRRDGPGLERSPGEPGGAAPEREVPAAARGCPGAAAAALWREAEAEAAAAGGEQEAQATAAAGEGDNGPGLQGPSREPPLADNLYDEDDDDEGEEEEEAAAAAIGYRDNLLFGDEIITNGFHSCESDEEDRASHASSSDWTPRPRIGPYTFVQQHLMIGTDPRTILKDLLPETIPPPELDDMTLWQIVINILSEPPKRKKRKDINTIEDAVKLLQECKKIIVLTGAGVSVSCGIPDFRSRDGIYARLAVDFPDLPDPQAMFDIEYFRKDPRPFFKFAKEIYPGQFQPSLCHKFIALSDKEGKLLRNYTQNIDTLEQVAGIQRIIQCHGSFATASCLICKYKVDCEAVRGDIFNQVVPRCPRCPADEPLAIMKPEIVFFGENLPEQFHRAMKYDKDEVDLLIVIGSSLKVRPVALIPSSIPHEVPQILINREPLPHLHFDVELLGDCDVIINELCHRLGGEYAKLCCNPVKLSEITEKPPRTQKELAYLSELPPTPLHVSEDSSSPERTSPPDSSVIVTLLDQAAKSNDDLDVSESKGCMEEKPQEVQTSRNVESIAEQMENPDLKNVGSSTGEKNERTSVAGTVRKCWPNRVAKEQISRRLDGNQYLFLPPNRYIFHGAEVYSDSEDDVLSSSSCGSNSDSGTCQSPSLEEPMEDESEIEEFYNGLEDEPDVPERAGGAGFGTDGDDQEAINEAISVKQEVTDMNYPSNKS
# [2] = biological target: T2, NAD-dependent protein deacetylase sirtuin-2 (Homo sapiens) (UniProt Q8IXJ6); test: Inhibition of recombinant human SIRT2 demyristoylase activity at 1 uM using p53(Myr)-AMC as substrate measured after 3 hrs in presence of NAD+ and trypsin by fluorescence assay relative to control
# T2 sequence (whole entry): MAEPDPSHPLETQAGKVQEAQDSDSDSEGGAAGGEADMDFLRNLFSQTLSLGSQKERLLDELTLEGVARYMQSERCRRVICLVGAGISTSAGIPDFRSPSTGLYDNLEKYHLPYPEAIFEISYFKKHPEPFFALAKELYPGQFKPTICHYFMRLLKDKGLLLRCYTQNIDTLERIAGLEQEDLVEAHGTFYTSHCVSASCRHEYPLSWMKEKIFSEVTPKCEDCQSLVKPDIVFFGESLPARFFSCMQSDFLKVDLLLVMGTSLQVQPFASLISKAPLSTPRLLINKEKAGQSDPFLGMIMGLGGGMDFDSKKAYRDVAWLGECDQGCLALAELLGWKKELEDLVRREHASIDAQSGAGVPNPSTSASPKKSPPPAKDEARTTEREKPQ
# [3] = biological target: T3, NAD-dependent protein deacetylase sirtuin-3, mitochondrial (Homo sapiens) (UniProt Q9NTG7); test: Inhibition of recombinant human SIRT3 (118 to 399 residues) defatty-acylase activity expressed in Escherichia coli at 2 uM using SFP3 as substrate measured at 5 mins interval for 60 mins in presence of NAD+ by fluorescence assay relative to control
# T3 sequence (whole entry): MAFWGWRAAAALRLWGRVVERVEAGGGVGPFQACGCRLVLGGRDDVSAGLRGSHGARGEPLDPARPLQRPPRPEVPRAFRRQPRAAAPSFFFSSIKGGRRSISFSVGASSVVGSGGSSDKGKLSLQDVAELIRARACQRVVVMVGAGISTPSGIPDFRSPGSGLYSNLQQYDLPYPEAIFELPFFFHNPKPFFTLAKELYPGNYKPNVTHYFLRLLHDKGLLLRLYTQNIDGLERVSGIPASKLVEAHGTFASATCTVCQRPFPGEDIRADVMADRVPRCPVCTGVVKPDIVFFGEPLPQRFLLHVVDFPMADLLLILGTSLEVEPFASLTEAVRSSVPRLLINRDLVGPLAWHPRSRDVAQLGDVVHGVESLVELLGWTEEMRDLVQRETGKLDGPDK
# How it was run: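 SIRT3 at 60 nM final with 2.5 μM SFP3 and 500 μM NAD⁺ in Tris-HCl pH 8.0, 150 mM NaCl, 1 mM DTT, 0.05% Triton X-100. Final DMSO 0.2%, or 0.5% for AGK2/NAM. Fluorescence Ex 485/Em 535 nm every 5 min for 60 min at 37 °C. n = 3.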
# [4] = biological target: NAD-dependent protein deacylase sirtuin-6 (Homo sapiens) (UniProt Q8N6T7); test: Inhibition of recombinant human N-terminal polyhis-tagged SIRT6 (1 to 355 residues) defatty-acylase activity expressed in Escherichia coli at 2 uM using SFP3 as substrate measured at 5 mins interval for 60 mins in presence of NAD+ by fluorescence assay relative to control
# NAD-dependent protein deacylase sirtuin-6 (Homo sapiens), sequence (Q8N6T7 whole entry, the tested form may be a part): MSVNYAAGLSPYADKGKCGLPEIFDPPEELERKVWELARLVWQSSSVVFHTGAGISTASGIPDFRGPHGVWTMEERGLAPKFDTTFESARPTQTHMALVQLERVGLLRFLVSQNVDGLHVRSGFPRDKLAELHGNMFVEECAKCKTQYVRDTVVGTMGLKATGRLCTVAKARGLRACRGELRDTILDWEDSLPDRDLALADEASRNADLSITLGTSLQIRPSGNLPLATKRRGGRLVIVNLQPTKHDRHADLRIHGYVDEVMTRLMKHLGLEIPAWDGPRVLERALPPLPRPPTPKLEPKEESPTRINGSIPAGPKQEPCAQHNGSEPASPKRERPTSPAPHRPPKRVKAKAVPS
# [5] = biological target: T2, NAD-dependent protein deacetylase sirtuin-2 (Homo sapiens); test: Inhibition of recombinant human SIRT2 deacylation activity at 1 uM using Fluor de Lys Sirt2 as substrate measured at 5 mins interval for 30 mins in presence of NAD+ by fluorescence assay relative to control
# [6] = biological target: T1, NAD-dependent protein deacetylase sirtuin-1 (Homo sapiens); test: Inhibition of recombinant human C-terminal His6-tagged SIRT1 (Met1 to Ser747 residues) demyristoylase activity expressed in Escherichia coli at 1 uM using p53(Myr)-AMC as substrate measured after 3 hrs in presence of NAD+ and trypsin by fluorescence assay relative to control
# How it was run: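 SIRT1 at 14 nM final with 50 μM p53(Myr)-AMC and 500 μM NAD⁺ in Tris-HCl pH 8.0/NaCl/DTT/Triton buffer, 0.5% DMSO, 3 h at room temperature. Trypsin (100 nM final) plus nicotinamide (1 mM final) then added. Fluorescence Ex 355/Em 460 nm read every 5 min for 20 min at 37 °C. n = 3.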
# [7] = biological target: T3, NAD-dependent protein deacetylase sirtuin-3, mitochondrial (Homo sapiens); test: Inhibition of recombinant human SIRT3 (118 to 399 residues) demyristoylase activity expressed in Escherichia coli at 1 uM using p53(Myr)-AMC as substrate measured after 3 hrs in presence of NAD+ and trypsin by fluorescence assay relative to control
# How it was run: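 SIRT3 at 120 nM with 50 μM p53(Myr)-AMC and 500 μM NAD⁺ in Tris-HCl pH 8.0/NaCl/DTT/Triton buffer, 0.5% DMSO, 3 h at room temperature. Trypsin (100 nM) plus nicotinamide (1 mM) then added. Fluorescence Ex 355/Em 460 nm every 5 min for 20 min at 37 °C. n = 3.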
# [8] = biological target: T2, NAD-dependent protein deacetylase sirtuin-2 (Homo sapiens); test: Inhibition of recombinant human SIRT2 defatty-acylase activity at 2 uM using SFP3 as substrate measured at 5 mins interval for 60 mins in presence of NAD+ by fluorescence assay relative to control
# [9] = biological target: T2, NAD-dependent protein deacetylase sirtuin-2 (Homo sapiens); test: Inhibition of recombinant human SIRT2 defatty-acylase activity using SFP3 as substrate measured at 5 mins interval for 60 mins in presence of NAD+ by fluorescence assay
# [10] = biological target: T2, NAD-dependent protein deacetylase sirtuin-2 (Homo sapiens); test: Inhibition of recombinant human SIRT2 deacylation activity using H4K16-Ac as substrate measured after 30 mins in presence of NAD+ by HPLC analysis
# How it was run: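 H4K16-Ac peptide at 100 μM with 500 μM NAD⁺ and 175 nM SIRT2 in Tris-HCl pH 8.0/NaCl/Triton buffer lacking DTT, 0.5% DMSO, 30 min at 37 °C. Inhibitors at 0.01–10 μM. Stopped with HCl in MeOH. Deacetylated product quantified by reversed-phase HPLC at 280 nm.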
# HeLa = test: Cytotoxicity against human HeLa cells assessed as reduction in cell viability at 50 uM measured after 72 hrs by CCK8 assay; type: functional, cell-based
# How it was run: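 HeLa cells, 1.0 × 10⁴ per well on PLL-coated plates, grown overnight in DMEM with 10% FBS and penicillin/streptomycin, 37 °C, 5% CO₂. Compounds added in DMEM (2% DMSO stock), range 1.56–50 μM final, for 72 h. CCK-8 reagent then 2 h at 37 °C, absorbance read at 450 nm. DMSO control.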
# [11] = biological target: T2, NAD-dependent protein deacetylase sirtuin-2 (Homo sapiens); test: Inhibition of recombinant human SIRT2 demyristoylase activity using H4K16-Myr as substrate measured after 2 hrs in presence of NAD+ by HPLC analysis
# How it was run: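 H4K16-Myr at 100 μM with 500 μM NAD⁺ and 175 nM SIRT2 in Tris-HCl pH 8.0/NaCl/Triton buffer without DTT, 0.5% DMSO, 2 h at 37 °C. Inhibitors at 0.1–10 μM; AGK2 at 50 μM, NAM at 500 μM. Stopped with HCl/MeOH. Demyristoylated H4K16 product measured by HPLC at 280 nm. Percent inhibition, n = 3.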
# [12] = biological target: T2, NAD-dependent protein deacetylase sirtuin-2 (Homo sapiens); test: Non-competitive inhibition of recombinant human SIRT2 defatty-acylase activity at 15 to 30 nM using SFP3 as substrate measured at 1 min interval for 30 mins in presence of varying levels of NAD+ by Michaelis-Menten plot analysis
# [13] = biological target: T2, NAD-dependent protein deacetylase sirtuin-2 (Homo sapiens); test: Time-dependent inhibition of recombinant human SIRT2 defatty-acylase activity at 15.6 to 250 nM using SFP3 as substrate measured at 5 mins interval for 60 mins in presence of NAD+ by fluorescence assay
SMILES,inhibition [4] [%],inhibition [10],Activity (HeLa),inhibition [11],inhibition [12],other results
CCCCCCCCCCCCCC(=O)NCCCC[C@H](NC(=O)OCc1ccccc1)C(=O)Nc1ccccc1,-3.5,,,,,inhibition [1]: -0.59%; inhibition [2]: 5.2%; inhibition [3]: -2.3%; inhibition [5]: 42%; inhibition [6]: 1.7%; inhibition [7]: 1.7%; inhibition [8]: 2.8%
O=C(Cc1ccc(/N=N/c2ccccc2)cc1)NCCCC[C@H](NC(=O)OCC1c2ccccc2-c2ccccc21)C(=O)O,,,,,,inhibition [9]: inactive
CC[C@H](C)[C@H](NC(=O)[C@H](CCCNC(=N)N)NC(C)=O)C(=O)N[C@@H](CCCCNC(=O)Cc1ccc(/N=N/c2ccc(O)cc2)cc1)C(=O)N[C@@H](CCCNC(=N)N)C(=O)N[C@@H](Cc1ccc(O)cc1)C(N)=O (Ac-RIK(X1)RY-NH2),43,Dose-dependent effect,inactive,Dose-dependent effect,Active,
CC[C@H](C)[C@H](NC(=O)[C@H](CCCNC(=N)N)NC(C)=O)C(=O)N[C@@H](CCCCNC(=O)Cc1ccc(/N=N/c2ccc(N(C)C)cc2)cc1)C(=O)N[C@@H](CCCNC(=N)N)C(=O)N[C@@H](Cc1ccc(O)cc1)C(N)=O (Ac-RIK(X4)RY-NH2),40,,,,,TDI [13]: Active
CCCCCCCCCCCCCC(=S)NCCCC[C@H](NC(=O)[C@@H](NC(=O)[C@H](CCCNC(=N)N)NC(C)=O)[C@@H](C)CC)C(=O)N[C@@H](CCCNC(=N)N)C(=O)N[C@@H](Cc1ccc(O)cc1)C(N)=O (Ac-RI[Lys(thiomyristoyl)]RY-NH2),,Dose-dependent effect,inactive,Dose-dependent effect,Active,

# Source: ChEMBL document CHEMBL4304758, “Development of Peptide-Based Sirtuin Defatty-Acylase Inhibitors Identified by the Fluorescence Probe, SFP3, That Can Efficiently Measure Defatty-Acylase Activity of Sirtuin” (J Med Chem, 2019)
